Converted amounts (≈) assume the structure as drawn. Where two headings read alike, the source gives them in different places. Marks after values point to notes of the source that are not given here.
Experiments:
[1] = test system: MRC-5 (human lung fibroblast) cells; experiment: Trypan blue dye exclusion assay, MRC-5 cells; type: cell-based
Summary of the method: (§1)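 Cells were seeded at 5,000/well for 24 h: MRC-5 in EMEM and A549 in F-12K, each with 10% FBS. They were then given test compound (50, 100, 150 μg/mL), cisplatin (0.5, 1, 2 μg/mL) or 0.5% DMSO control for 24–72 h at 37 °C, 5% CO2. After trypsinisation, viable cells were counted by trypan blue exclusion on a hemocytometer (quadruplicate wells). IC50 came from growth curves. At least three repeats.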

[2] = test system: A549 (human lung carcinoma) cells; experiment: Trypan blue dye exclusion assay, A549 cells; type: cell-based
Summary of the method: as §1

[3] = test system: MRC-5 (human lung fibroblast) cells; experiment: MTS cell viability assay, MRC-5 cells; type: cell-based
A549 cells [4] = experiment: Scratch assay of cell migration; type: cell-based, human
Summary of the method: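 A549 monolayers were grown to 90–100% confluence in 24 h, scratched with a pipette tip and washed with PBS; initial gap width was measured at ×400. Cells were then kept in serum-free medium with test compound (0–150 μg/mL) or cisplatin (1 μg/mL) at 37 °C, 5% CO2. Gap widths were read by phase-contrast at each time point to 72 h, giving % wound closure. Three repeats.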

A549 cells [5] = experiment: Matrigel invasion assay; type: cell-based, human
Summary of the method: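 Matrigel was diluted in cold serum-free medium and gelled overnight at 37 °C in Transwell upper chambers. A549 cells were added in serum-free medium with test compound (0–150 μg/mL) or cisplatin (1 μg/mL), with 10% FBS below as chemoattractant, for 24 and 48 h at 37 °C. Invaded cells were fixed (3.7% paraformaldehyde, methanol), stained with crystal violet and counted in five fields. % invasion was set against uncoated membrane. Three repeats.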

[6] = MTS cell viability assay, MRC-5 cells; type: cell-based, human; details: human, MRC-5 lung fibroblast cells
[7] = test system: A549 (human lung carcinoma) cells; experiment: MTS cell viability assay, A549 cells; type: cell-based; details: for viability at 50 µg/mL / viability at 100 µg/mL / viability at 150 µg/mL: read-out: Cell viability (%)

N.N.[Cl][Pt][Cl] [DDP, cis-diamminedichloroplatinum II]
Number of cells ([1]; MRC-5, 0.5 μg/mL, 24 h): 13,900 ± 302^b
Number of cells ([1]; MRC-5, 0.5 μg/mL, 48 h): 15,666 ± 418^a,b
Number of cells ([1]; MRC-5, 0.5 μg/mL, 72 h): 21,100 ± 488^a,b
Number of cells ([1]; MRC-5, 1 μg/mL, 24 h): 13,516 ± 414
Number of cells ([1]; MRC-5, 1 μg/mL, 48 h): 15,400 ± 347^a,b
Number of cells ([1]; MRC-5, 1 μg/mL, 72 h): 20,500 ± 465^a,b
Number of cells ([1]; MRC-5, 2 μg/mL, 24 h): 12,933 ± 396^a
Number of cells ([1]; MRC-5, 2 μg/mL, 48 h): 14,933 ± 292^b
Number of cells ([1]; MRC-5, 2 μg/mL, 72 h): 19,666 ± 389^a,b
Number of cells ([2]; A549, 0.5 μg/mL, 24 h): 14,000± 310^a,b
Number of cells ([2]; A549, 0.5 μg/mL, 48 h): 14,050 ± 523^a,b
Number of cells ([2]; A549, 0.5 μg/mL, 72 h): 16,666 ± 420^b
Number of cells ([2]; A549, 1 μg/mL, 24 h): 11,250± 545^a,b
Number of cells ([2]; A549, 1 μg/mL, 48 h): 11,616 ± 590^a,b
Number of cells ([2]; A549, 1 μg/mL, 72 h): 12,833 ± 564^a,b
Number of cells ([2]; A549, 2 μg/mL, 24 h): 8,583± 589^a,b
Number of cells ([2]; A549, 2 μg/mL, 48 h): 9,833 ± 650^a,b
Number of cells ([2]; A549, 2 μg/mL, 72 h): 8,983 ± 310^a,b
IC50 values, MRC-5 cells ([3]; MTS assay, 72-h): > 2 µg/mL
Gap closure (%) (A549 cells [4]; A549, 0.5 μg/mL, 0 h): 0%
Gap closure (%) (A549 cells [4]; A549, 0.5 μg/mL, 24 h): 3.09 ± 0.25^a,b %
Gap closure (%) (A549 cells [4]; A549, 0.5 μg/mL, 48 h): 4.36 ± 0.60^a %
Gap closure (%) (A549 cells [4]; A549, 0.5 μg/mL, 72 h): 4.77 ± 0.19^a %
Gap closure (%) (A549 cells [4]; A549, 1 μg/mL, 0 h): 0%
Gap closure (%) (A549 cells [4]; A549, 1 μg/mL, 24 h): 2.52 ± 0.16^a,b %
Gap closure (%) (A549 cells [4]; A549, 1 μg/mL, 48 h): 3.18 ± 0.04^a,b %
Gap closure (%) (A549 cells [4]; A549, 1 μg/mL, 72 h): 3.55 ± 0.42^a %
Gap closure (%) (A549 cells [4]; A549, 2 μg/mL, 0 h): 0%
Gap closure (%) (A549 cells [4]; A549, 2 μg/mL, 24 h): 2.38 ± 0.06^a,b %
Gap closure (%) (A549 cells [4]; A549, 2 μg/mL, 48 h): 2.92 ± 0.04^a,b %
Gap closure (%) (A549 cells [4]; A549, 2 μg/mL, 72 h): 3.53 ± 0.16^a,b %
Invasion (%) (A549 cells [5]; A549, 0.5 μg/mL, 24 h): 29.01 ± 4.99^a,b %
Invasion (%) (A549 cells [5]; A549, 0.5 μg/mL, 48 h): 18.62 ± 3.11^a,b %
Invasion (%) (A549 cells [5]; A549, 1 μg/mL, 24 h): 26.12 ± 4.22^a,b %
Invasion (%) (A549 cells [5]; A549, 1 μg/mL, 48 h): 16.13 ± 2.66^a,b %
Invasion (%) (A549 cells [5]; A549, 2 μg/mL, 24 h): 20.91 ± 2.05^a,b %
Invasion (%) (A549 cells [5]; A549, 2 μg/mL, 48 h): 14.42 ± 1.57^a,b %

COc1ccc(-c2cc(=O)c3c(O)cc(O[C@@H]4O[C@H](CO[C@@H]5O[C@@H](C)[C@H](O)[C@@H](O)[C@H]5O)[C@@H](O)[C@H](O)[C@H]4O)cc3o2)cc1O [Diosmin, diosmin]
IC50 ([1]; Homo sapiens, MRC5, 72 h, read-out: IC50 value, MRC-5 cells): > 150 µg/mL
Number of cells ([1]; MRC-5, 50 μg/mL, 24 h): 11,666± 387^a,b
Number of cells ([1]; MRC-5, 50 μg/mL, 48 h): 14,583 ± 489^b
Number of cells ([1]; MRC-5, 50 μg/mL, 72 h): 19,583 ± 405^a,b
Number of cells ([1]; MRC-5, 100 μg/mL, 24 h): 9,583 ± 463^a,b
Number of cells ([1]; MRC-5, 100 μg/mL, 48 h): 12,083 ± 723^a
Number of cells ([1]; MRC-5, 100 μg/mL, 72 h): 17,500 ± 456^a,b
Number of cells ([1]; MRC-5, 150 μg/mL, 24 h): 6,666± 709^a,b
Number of cells ([1]; MRC-5, 150 μg/mL, 48 h): 10,000 ± 630^a,b
Number of cells ([1]; MRC-5, 150 μg/mL, 72 h): 15,833 ± 544^a,b
Number of cells ([2]; A549, 50 μg/mL, 24 h): 13,333± 444^a,b
Number of cells ([2]; A549, 50 μg/mL, 48 h): 18,333 ± 510^b
Number of cells ([2]; A549, 50 μg/mL, 72 h): 26,250 ± 392^a,b
Number of cells ([2]; A549, 100 μg/mL, 24 h): 10,833± 487^a,b
Number of cells ([2]; A549, 100 μg/mL, 48 h): 13,750 ± 538^a,b
Number of cells ([2]; A549, 100 μg/mL, 72 h): 18,750 ± 426^a,b
Number of cells ([2]; A549, 150 μg/mL, 24 h): 6,666± 539^a,b
Number of cells ([2]; A549, 150 μg/mL, 48 h): 8,750 ± 572^a,b
Number of cells ([2]; A549, 150 μg/mL, 72 h): 11,250 ± 559^a,b
IC50 ([2]; Homo sapiens, A549, 72 h, read-out: IC50 values, A549 cells): 97.7 ± 4.23 µg/mL (≈ 160 µM)
viability at 24 h, 50 μg/mL [6]: 80.9 ± 8.46%
viability at 24 h, 100 μg/mL [6]: 54.7 ± 7.45%
viability at 24 h, 150 μg/mL [6]: 44.9 ± 5.58%
viability at 48 h, 50 μg/mL [6]: 78 ± 9.3%
viability at 48 h, 100 μg/mL [6]: 53.9 ± 9.19%
viability at 48 h, 150 μg/mL [6]: 47.5 ± 2.05%
viability at 72 h, 50 μg/mL [6]: 86.7 ± 1.38%
viability at 72 h, 100 μg/mL [6]: 71 ± 9.54%
viability at 72 h, 150 μg/mL [6]: 49.9 ± 8.02%
IC50 ([3]; Homo sapiens, MRC5, 72 h, read-out: IC50 values, MRC-5 cells): 150 ± 6.32 µg/mL (≈ 246 µM)
viability at 50 µg/mL ([7]; A549, 24 h): 72.3 ± 3.23%
viability at 100 µg/mL ([7]; A549, 24 h): 61.6 ± 4.07%
viability at 150 µg/mL ([7]; A549, 24 h): 45.6 ± 4.59%
viability at 50 µg/mL ([7]; A549, 48 h): 71.1 ± 1.37%
viability at 100 µg/mL ([7]; A549, 48 h): 57.6 ± 5.15%
viability at 150 µg/mL ([7]; A549, 48 h): 47.3 ± 6.78%
viability at 50 µg/mL ([7]; A549, 72 h): 54.9 ± 3.43%
viability at 100 µg/mL ([7]; A549, 72 h): 50.7 ± 1.19%
viability at 150 µg/mL ([7]; A549, 72 h): 35.6 ± 5.95%
IC50 ([7]; A549, 72 h, read-out: IC50 values, A549 cells): 106 ± 3.52 µg/mL (≈ 175 µM)
Gap closure (%) (A549 cells [4]; A549, 50 μg/mL, 0 h): 0%
Gap closure (%) (A549 cells [4]; A549, 50 μg/mL, 24 h): 4.88 ± 0.82^a %
Gap closure (%) (A549 cells [4]; A549, 50 μg/mL, 48 h): 7.58 ± 1.07^a,b %
Gap closure (%) (A549 cells [4]; A549, 50 μg/mL, 72 h): 10.82 ± 1.10^b %
Gap closure (%) (A549 cells [4]; A549, 100 μg/mL, 0 h): 0%
Gap closure (%) (A549 cells [4]; A549, 100 μg/mL, 24 h): 3.97 ± 0.26^a %
Gap closure (%) (A549 cells [4]; A549, 100 μg/mL, 48 h): 6.08 ± 0.87^a %
Gap closure (%) (A549 cells [4]; A549, 100 μg/mL, 72 h): 8.24 ± 0.67^a,b %
Gap closure (%) (A549 cells [4]; A549, 150 μg/mL, 0 h): 0%
Gap closure (%) (A549 cells [4]; A549, 150 μg/mL, 24 h): 3.32 ± 0.19^a,b %
Gap closure (%) (A549 cells [4]; A549, 150 μg/mL, 48 h): 5.32 ± 0.64^a %
Gap closure (%) (A549 cells [4]; A549, 150 μg/mL, 72 h): 6.84 ± 0.55^a,b %
Invasion (%) (A549 cells [5]; A549, 50 μg/mL, 24 h): 43.51 ± 2.39^a,b %
Invasion (%) (A549 cells [5]; A549, 50 μg/mL, 48 h): 38.05 ± 5.14^a,b %
Invasion (%) (A549 cells [5]; A549, 100 μg/mL, 24 h): 38.60 ± 3.31^a,b %
Invasion (%) (A549 cells [5]; A549, 100 μg/mL, 48 h): 31.39 ± 2.71^a,b %
Invasion (%) (A549 cells [5]; A549, 150 μg/mL, 24 h): 34.79 ± 3.59^a,b %
Invasion (%) (A549 cells [5]; A549, 150 μg/mL, 48 h): 27.60 ± 1.62^a,b %
Invasion (%) (A549 cells [5]; A549, 150 μg/mL, 48 h, listed as diosmin): 27.60 ± 1.62%
